In the experiment the target is Coagulation factor X (Homo sapiens) (UniProt P00742). Description: Binding affinity for coagulation factor X as apparent association constant (Kass) derived from protease inhibition kinetics. Put shortly: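 Human fXa, 3.2 nM final, in tris/NaCl buffer pH 7.4 with HSA; inhibitor added in MeOH, then chromogenic substrate (0.3 mM stock in water) to start hydrolysis; rates read at 405 nm. Four to eight inhibitor concentrations, n = 3 each.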

49 compounds from ChEMBL document CHEMBL1133124, “N(2)-Aroylanthranilamide inhibitors of human factor Xa” (J Med Chem, 2000) can be followed below.

Coagulation factor X (Homo sapiens), sequence (P00742 41-179 limits assumed): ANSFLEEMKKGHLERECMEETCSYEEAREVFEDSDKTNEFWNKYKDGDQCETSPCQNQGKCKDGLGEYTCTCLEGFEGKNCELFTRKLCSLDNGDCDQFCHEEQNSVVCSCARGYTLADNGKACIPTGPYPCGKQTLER
Coagulation factor X (Homo sapiens), sequence (P00742 235-488 limits assumed): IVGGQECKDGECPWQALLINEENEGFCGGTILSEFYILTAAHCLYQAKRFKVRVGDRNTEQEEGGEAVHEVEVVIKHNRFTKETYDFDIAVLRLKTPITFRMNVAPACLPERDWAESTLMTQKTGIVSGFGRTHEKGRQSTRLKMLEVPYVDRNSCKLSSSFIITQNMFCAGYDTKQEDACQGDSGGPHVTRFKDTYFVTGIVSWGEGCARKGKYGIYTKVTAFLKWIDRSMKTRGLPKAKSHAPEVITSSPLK

In the case of `COc1ccc(NC(=O)c2cc(NC(=O)CCC(=O)O)ccc2NC(=O)c2ccc(N(C)C)cc2)cc1`, the K ass was 400000 l M-1.

Regarding `COc1ccc(NC(=O)c2ccccc2NC(=O)c2ccc(C(C)O)cc2)cc1` (centres undefined), the K ass is 400000 l M-1.

With `COc1ccc(NC(=O)c2cc(NC(=O)CCC(=O)O)ccc2NC(=O)c2ccc(C(C)(C)C)cc2)cc1`, the K ass is 150000 l M-1.

Take `COc1ccc(C(=O)Nc2ccccc2NC(=O)c2ccc(OC)cc2)cc1`: the K ass is 1.3e+06 l M-1.

For the compound `COc1ccc(NC(=O)c2cc([N+](=O)[O-])ccc2NC(=O)c2ccc(C(C)(C)C)cc2)cc1`, the K ass is 2.1e+06 l M-1.

In the case of `COc1ccc(NC(=O)c2ccccc2NC(=O)c2ccc(C(C)(C)C)cc2)cc1`, the K ass was 4.7e+06 l M-1.

For the compound `CC(C)(C)c1ccc(C(=O)Nc2ccccc2C(=O)Nc2ccccc2)cc1`, the K ass was 460000 l M-1.

Take `COc1ccc(NC(=O)c2ccccc2NC(=O)c2ccc(Cl)c(Cl)c2)cc1`: the K ass is 10000 l M-1.

As for `CC(C)(C)c1ccc(C(=O)Nc2ccccc2C(=O)Nc2ccc(Cl)cc2)cc1`, the K ass is 490000 l M-1.

Regarding `Cc1ccc(NC(=O)c2ccccc2NC(=O)c2ccc(C(C)(C)C)cc2)cc1`, the K ass was 3.4e+06 l M-1.

`COc1ccc(NC(=O)c2ccccc2NC(=O)c2ccc(C(C)=O)cc2)cc1`: the K ass was 450000 l M-1.

For `COc1ccc(NC(=O)c2ccc(NC(C)=O)cc2NC(=O)c2ccc(C(C)(C)C)cc2)cc1`, the K ass was 2.2e+06 l M-1.

`COc1ccc(NC(=O)c2ccccc2NC(=O)c2ccc(C)cc2)cc1`: the K ass is 1.8e+06 l M-1.

With `COc1ccc(NC(=O)c2ccc(N)cc2NC(=O)c2ccc(N(C)C)cc2)cc1`, the K ass is 2.27e+07 l M-1.

In the case of `COc1ccc(NC(=O)c2ccccc2NC(=O)c2ccc(C(F)(F)F)cc2)cc1`, the K ass was 90000 l M-1.

With `COc1ccc(C(=O)Nc2ccccc2C(=O)Nc2ccc(C(C)(C)C)cc2)cc1`, the K ass is 30000 l M-1.

Turning to `CC(C)(C)c1ccc(C(=O)Nc2ccccc2C(=O)Nc2ccc(C(F)(F)F)cc2)cc1`, the K ass is 1000 l M-1.

Turning to `CC(C)(C)c1ccc(C(=O)Nc2ccccc2C(=O)Nc2ccc(OC(F)(F)F)cc2)cc1`, the K ass is < 1000 l M-1.

As to `COc1ccc(NC(=O)c2ccccc2NC(=O)c2ccc(Cl)cc2)cc1`, the K ass is 270000 l M-1.

In the case of `COc1ccc(NC(=O)c2ccc(N)cc2NC(=O)c2ccc(C(C)(C)C)cc2)cc1`, the K ass was 6.3e+06 l M-1.

As for `COc1ccc(NC(=O)c2ccc(NS(C)(=O)=O)cc2NC(=O)c2ccc(C(C)(C)C)cc2)cc1`, the K ass was 3.9e+06 l M-1.

Regarding `COc1ccc(NC(=O)c2ccc(NC(=O)CCC(=O)O)cc2NC(=O)c2ccc(N(C)C)cc2)cc1`, the K ass was 9.6e+06 l M-1.

Regarding `COc1ccc(NC(=O)c2ccc(NC(=O)CCC(=O)O)cc2NC(=O)c2ccc(C(C)(C)C)cc2)cc1`, the K ass was 9.6e+06 l M-1.

With `COc1ccc(CCc2ccccc2NC(=O)c2ccc(OC)cc2)cc1`, the K ass was < 1000 l M-1.

Consider `CCOc1ccc(C(=O)Nc2ccccc2C(=O)Nc2ccc(OC)cc2)cc1`, for which the K ass is 1e+06 l M-1.

In the case of `COc1ccc(NC(=O)c2ccc(NS(C)(=O)=O)cc2NC(=O)c2ccc(N(C)C)cc2)cc1`, the K ass is 8e+06 l M-1.

On to `COc1ccc(/C=C/c2ccccc2NC(=O)c2ccc(OC)cc2)cc1`, for which the K ass is 30000 l M-1.

Turning to `COc1ccc(NC(=O)c2ccccc2NC(=O)c2cccc(N(C)C)c2)cc1`, the K ass was 90000 l M-1.

On to `COc1ccc(NC(=O)c2ccccc2C(=O)Nc2ccc(OC)cc2)cc1`, for which the K ass was 70000 l M-1.

Consider `COc1ccc(NC(=O)c2ccccc2NC(=O)c2ccc(C(C)(C)O)cc2)cc1`, for which the K ass was 480000 l M-1.

On to `COc1ccc(NC(=O)c2ccc([N+](=O)[O-])cc2NC(=O)c2ccc(C(C)(C)C)cc2)cc1`, for which the K ass was 80000 l M-1.

As for `COc1ccc(NC(=O)c2ccc(NS(=O)(=O)c3ccccc3)cc2NC(=O)c2ccc(C(C)(C)C)cc2)cc1`, the K ass is 620000 l M-1.

Consider `COc1ccc(NC(=O)c2cc(N)ccc2NC(=O)c2ccc(N(C)C)cc2)cc1`, for which the K ass was 7e+06 l M-1.

On to `COc1ccc(NC(=O)c2ccccc2NC(=O)c2cccc(C)c2)cc1`, for which the K ass was 30000 l M-1.

Consider `CCc1ccc(NC(=O)c2ccccc2NC(=O)c2ccc(C(C)(C)C)cc2)cc1`, for which the K ass is 1000 l M-1.

In the case of `COc1ccc(NC(=O)c2ccccc2NC(=O)c2cccc(Cl)c2)cc1`, the K ass was 30000 l M-1.

As for `CC(C)(C)c1ccc(C(=O)Nc2ccccc2C(=O)Nc2ccc(Br)cc2)cc1`, the K ass is 220000 l M-1.

Regarding `COc1ccc(OCc2ccccc2NC(=O)c2ccc(OC)cc2)cc1`, the K ass was 30000 l M-1.

With `CC(C)(C)c1ccc(C(=O)Nc2ccccc2C(=O)Nc2ccc(F)cc2)cc1`, the K ass is 110000 l M-1.

As to `COc1ccc(NC(=O)c2cc(N)ccc2NC(=O)c2ccc(C(C)(C)C)cc2)cc1`, the K ass was 2.5e+06 l M-1.

With `COc1ccc(NC(=O)c2cc(NS(=O)(=O)c3ccccc3)ccc2NC(=O)c2ccc(C(C)(C)C)cc2)cc1`, the K ass was 4.9e+06 l M-1.

On to `COc1ccc(NC(=O)c2ccccc2NC(=O)c2ccc(C(C)C)cc2)cc1`, for which the K ass is 7e+06 l M-1.

For `COc1ccc(NC(=O)c2ccccc2NC(=O)c2ccc(OC)cc2)cc1`, the K ass is 1.2e+06 l M-1.

As to `COc1ccc(NC(=O)c2ccccc2NC(=O)c2ccc(N(C)C)cc2)cc1`, the K ass was 2.01e+07 l M-1.

Turning to `COc1ccc(C(=O)Nc2ccccc2NC(=O)c2ccc(N(C)C)cc2)cc1`, the K ass was 1.87e+07 l M-1.

`COc1ccc(NC(=O)c2ccccc2NC(=O)c2ccc(C(N)=O)cc2)cc1`: the K ass is 1.12e+06 l M-1.

For `COc1ccc(NC(=O)c2cc(NS(C)(=O)=O)ccc2NC(=O)c2ccc(N(C)C)cc2)cc1`, the K ass was 5.79e+07 l M-1.

For `COc1ccc(NC(=O)c2cc(NS(C)(=O)=O)ccc2NC(=O)c2ccc(C(C)(C)C)cc2)cc1`, the K ass was 1.35e+07 l M-1.

As to `COc1ccc(NC(=O)c2cc(NC(C)=O)ccc2NC(=O)c2ccc(C(C)(C)C)cc2)cc1`, the K ass was 40000 l M-1.
